Results: ChEMBL document CHEMBL2069265, “Synthesis and biological evaluation of optically active conjugated γ- and δ-lactone derivatives” (2012)
In brackets after ≈: the same amount, converted by molar mass. Activity calls are given as the source filed them. The calls are words filed in the database; no cut-off is given here.

Legend:
[1] = test system: Pseudomonas aeruginosa; test: Antibacterial activity against Pseudomonas aeruginosa ATCC 9027 at 10 to 100 mg/ml after 24 hrs by disc diffusion method; assay type: functional, organism-based
How it was run: (§1)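 Modified disc diffusion: LB agar plates seeded at 10^6 cells/mL; 6 mm filter discs soaked in 50 µL of compound at 10–100 mg/mL in DMSO or methanol, placed on plates, 37 °C for 24 h. Inhibition zone ≥7 mm scored susceptible. Solvent discs tested; positive controls gentamicine, streptomycine or nystatin discs at 10 mg/mL.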

[2] = test system: Bacillus subtilis; test: Antibacterial activity against Bacillus subtilis ATCC 6633 at 10 to 100 mg/ml after 24 hrs by disc diffusion method; assay type: functional; how it was run: as §1
[3] = test system: Staphylococcus aureus; test: Antibacterial activity against Staphylococcus aureus ATCC 6538 at 10 to 100 mg/ml after 24 hrs by disc diffusion method; assay type: functional; how it was run: as §1
[4] = test system: Escherichia coli; test: Antibacterial activity against Escherichia coli ATCC 3509 after 24 hrs; assay type: functional
[5] = test system: Candida albicans; test: Antifungal activity against Candida albicans ATCC 10231 after 24 hrs; assay type: functional
[6] = test system: Pseudomonas aeruginosa; test: Antibacterial activity against Pseudomonas aeruginosa ATCC 9027 after 24 hrs; assay type: functional, organism-based
[7] = test system: Liver microsomes; test: Antioxidant activity in Wistar rat liver microsomes assessed as reduction of lipid peroxidase activity by TBA assay; assay type: functional; set-up: concentration or dose not given beside the values; details: Microsome
How it was run: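 TBA assay of lipid peroxidation in liver microsomes isolated from three Wistar rats, following Raj et al.; reduced lipid peroxidase activity taken as antioxidant activity, expressed as %.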

[8] = test system: Bacillus subtilis; test: Antibacterial activity against Bacillus subtilis ATCC 6633 after 24 hrs; assay type: functional
[9] = test system: Candida albicans; test: Antifungal activity against Candida albicans ATCC 10231 at 10 to 100 mg/ml after 24 hrs by disc diffusion method; assay type: functional; how it was run: as §1
[10] = test system: Escherichia coli; test: Antibacterial activity against Escherichia coli ATCC 3509 at 10 to 100 mg/ml after 24 hrs by disc diffusion method; assay type: functional; how it was run: as §1
[11] = test system: Staphylococcus aureus; test: Antibacterial activity against Staphylococcus aureus ATCC 6538 after 24 hrs; assay type: functional
[12] = test system: Radical scavenging activity; test: Antioxidant activity assessed as DPPH radical scavenging activity at 10 to 80 uM; assay type: functional
How it was run: (§2)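 DPPH radical scavenging per Blois; compounds 10–80 µM in methanol (some runs 10–200 µM, values reported at 80 µM). Absorbance at 517 nm; scavenging % = (A517 control − A517 sample)/A517 control × 100. Alpha tocopherol as control. Means ± SD of three parallel measurements.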

[13] = Metal chelating activity of the compound assessed as ratio of Fe2+ concentration to compound concentration; assay type: functional
How it was run: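 Fe3+ reducing activity by modified ferrozine method; [Fe2+] calculated from extinction coefficient 27,900 M-1cm-1 of Fe(ferrozine)2+ complex, expressed as µM Fe2+ per µM compound. Means ± SD of three parallel measurements.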

[14] = test system: Bacillus subtilis; test: Antibacterial activity against Bacillus subtilis ATCC 6633 at 50 mg/ml after 24 hrs by disc diffusion method; assay type: functional, organism-based
How it was run: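 Disc diffusion on LB agar plates inoculated with 10^6 cells/mL. 6 mm filter discs saturated with 50 µL of compound solution (10–100 mg/mL in DMSO or methanol), placed on plates and incubated at 37 °C for 24 h. Inhibition zone diameter read; zones of 7 mm or more scored as susceptible. Solvent discs tested; gentamicine disc (10 mg/mL) as positive control.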

[15] = test system: Radical scavenging activity; test: Antioxidant activity assessed as DPPH radical scavenging activity at 80 uM; assay type: functional; how it was run: as §2
[16] = test system: Staphylococcus aureus; test: Antibacterial activity against Staphylococcus aureus ATCC 6538 at 50 mg/ml after 24 hrs by disc diffusion method; assay type: functional; details: ATCC 6538, 24 h, read-out: DIZ
How it was run: (§3)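 Disc diffusion on LB agar seeded at 10^6 cells/mL. 6 mm discs are saturated with 50 µL compound solution in DMSO or methanol and incubated at 37 °C for 24 h. Inhibition zones of 7 mm or more are counted as susceptible. Solvent discs are run, with streptomycine discs (10 mg/mL) as positive control.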

[17] = test system: Escherichia coli; test: Antibacterial activity against Escherichia coli ATCC 3509 at 50 mg/ml after 24 hrs by disc diffusion method; assay type: functional; details: ATCC 3509, 24 h, read-out: DIZ; how it was run: as §3

Compound | diameter of the inhibition zone (DIZ) [1] | diameter of the inhibition zone (DIZ) [2] | diameter of the inhibition zone (DIZ) [3] | MIC ([5]; ATCC 10231, 24 h) [µg/mL] | MIC [6] | Activity [7] | diameter of the inhibition zone (DIZ) [9] | diameter of the inhibition zone (DIZ) [10] | Activity [12] | MIC [4] | Ratio [13] | MIC [8] | MIC [11] | MIC [5] | further results
CC1=CC[C@@H](c2cccs2)OC1=O | inactive | 11 mm | 7 mm | 25 (≈ 129 µM) | inactive | inactive | 9 mm | 8 mm | inactive | – | – | – | – | – | MIC ([4]; ATCC 3509, 24 h): 25 µg/mL (≈ 129 µM); MIC ([8]; ATCC 6633, 24 h): 25 µg/mL (≈ 129 µM); MIC ([11]; ATCC 6538, 24 h): 25 µg/mL (≈ 129 µM)
O=C1C=CC(c2cccs2)O1 (racemic) | inactive | inactive | inactive | 100 (≈ 602 µM) | inactive | 58.8% | 9 mm | inactive | inactive | inactive | 0.44 | inactive | inactive | – | –
GENTAMICIN | – | – | – | – | – | – | – | – | – | – | – | – | – | – | inhibition zone (IZ) [14]: 17 mm
O=C1C=CC[C@H](c2ccco2)O1 | inactive | inactive | inactive | – | inactive | 9% | inactive | inactive | inactive | inactive | 0.0092 | inactive | inactive | inactive | –
O=C1C=CC[C@H](c2cccs2)O1 | inactive | 7 mm | 8.5 mm | 40 (≈ 222 µM) | inactive | inactive | 7 mm | 7 mm | inactive | – | 0.04 | – | – | – | MIC ([4]; ATCC 3509, 24 h): 50 µg/mL (≈ 277 µM); MIC ([8]; ATCC 6633, 24 h): 50 µg/mL (≈ 277 µM); MIC ([11]; ATCC 6538, 24 h): 40 µg/mL (≈ 222 µM)
O=C1C=CC[C@@H](c2ccco2)O1 | inactive | inactive | inactive | – | inactive | 7.45% | inactive | inactive | – | inactive | 0 | inactive | inactive | inactive | Activity [15]: 38%
O=C1C=C[C@@H](c2cccs2)O1 | inactive | inactive | inactive | – | inactive | 54.7% | inactive | inactive | inactive | inactive | 0.015 | inactive | inactive | inactive | –
CN[C@@H]1[C@H](O[C@H]2[C@H](O[C@H]3[C@H](O)[C@@H](O)[C@H](N=C(N)N)[C@@H](O)[C@@H]3N=C(N)N)O[C@@H](C)[C@]2(O)C=O)O[C@@H](CO)[C@H](O)[C@H]1O [STREPTOMYCIN] | – | – | – | – | – | – | – | – | – | – | – | – | – | – | zone of inhibition at 50000 µg/mL [16]: 15 mm; zone of inhibition at 50000 µg/mL [17]: 18 mm
